Data from ChEMBL document CHEMBL3352248, “Converting potent indeno[1,2-b]indole inhibitors of protein kinase CK2 into selective inhibitors of the breast cancer resistance protein ABCG2” (J Med Chem, 2015).
Activity calls are given as the source filed them. The calls are words filed in the database; no cut-off is given here.

Tests used:
[1] = Intrinsic cytotoxicity against HEK293 cells assessed as reduction in cell viability after 72 hrs by MTT assay; type: cell-based; details: human, read-out: IG50
Summary of the method: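 Wild-type HEK293 cells were seeded at 1 × 10^4/well, incubated overnight, then treated with compound (0–250 μM) for 72 h. MTT at 0.5 mg/mL was added for 4 h at 37 °C. Formazan was dissolved in DMSO/ethanol 1:1, and absorbance was read at 570 nm minus 690 nm to give IG50.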

ABCG2 [2] = target: T1, ABCG2 (Homo sapiens, UniProt Q9UNQ0); assay: Inhibition of ABCG2 (unknown origin) expressed in HEK293 cells assessed as reduction in mitoxantrone efflux at 10 uM after 30 mins by FACS method; type: cell-based; details: HEK293 cells expressing ABCG2, probe mitoxantrone
T1 sequence (Q9UNQ0 whole entry): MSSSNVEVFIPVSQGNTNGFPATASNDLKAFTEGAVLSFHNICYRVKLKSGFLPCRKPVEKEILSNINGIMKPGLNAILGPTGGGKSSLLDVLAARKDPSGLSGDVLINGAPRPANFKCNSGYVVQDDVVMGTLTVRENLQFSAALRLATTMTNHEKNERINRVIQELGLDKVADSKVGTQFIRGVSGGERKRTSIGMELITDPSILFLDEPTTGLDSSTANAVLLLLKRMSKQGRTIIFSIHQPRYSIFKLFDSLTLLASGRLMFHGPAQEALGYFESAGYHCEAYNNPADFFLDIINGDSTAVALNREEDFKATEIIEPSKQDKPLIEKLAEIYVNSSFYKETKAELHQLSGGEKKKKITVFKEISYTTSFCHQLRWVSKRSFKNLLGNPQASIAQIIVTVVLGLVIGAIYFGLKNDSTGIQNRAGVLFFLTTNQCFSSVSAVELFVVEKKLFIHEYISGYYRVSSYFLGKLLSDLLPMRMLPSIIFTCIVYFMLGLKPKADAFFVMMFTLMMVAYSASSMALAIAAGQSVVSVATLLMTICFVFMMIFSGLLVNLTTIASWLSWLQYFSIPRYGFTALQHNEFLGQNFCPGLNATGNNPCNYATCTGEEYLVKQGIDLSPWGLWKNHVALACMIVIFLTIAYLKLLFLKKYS
Summary of the method: (§1)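 HEK293 cells stably transfected with ABCG2 (kept in 0.75 mg/mL G418) were seeded at 1.0 × 10^5/well and grown 72 h. They were then exposed to 5 μM mitoxantrone for 30 min at 37 °C with or without compound, washed and trypsinized. Intracellular fluorescence was read by flow cytometry (FL4, ≥10,000 events).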

[3] = target: T2, Broad substrate specificity ATP-binding cassette transporter ABCG2 (Homo sapiens, UniProt Q9UNQ0); assay: Inhibition of ABCG2 (unknown origin) expressed in HEK293 cells assessed as reduction in mitoxantrone efflux after 30 mins by FACS method; type: cell-based; summary of the method: as §1
T2 sequence (Q9UNQ0 whole entry): T1 sequence (Q9UNQ0 whole entry)

Casein kinase II = Casein kinase II (Homo sapiens, UniProt P19784+P67870+P68400); assay: Inhibition of human recombinant CK2a1/CK2b holoenzyme expressed in Escherichia coli BL21(DE3) pre-incubated for 10 mins before substrate addition by capillary electrophoresis based assay
Sequence of Casein kinase II (P67870 whole entry): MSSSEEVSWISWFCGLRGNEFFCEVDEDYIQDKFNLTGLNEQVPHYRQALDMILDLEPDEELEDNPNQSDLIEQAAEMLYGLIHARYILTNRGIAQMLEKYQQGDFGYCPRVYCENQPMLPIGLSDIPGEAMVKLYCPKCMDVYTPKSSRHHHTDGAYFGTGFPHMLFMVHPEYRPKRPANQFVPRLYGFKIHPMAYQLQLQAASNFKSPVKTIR
Sequence of Casein kinase II (P68400 whole entry): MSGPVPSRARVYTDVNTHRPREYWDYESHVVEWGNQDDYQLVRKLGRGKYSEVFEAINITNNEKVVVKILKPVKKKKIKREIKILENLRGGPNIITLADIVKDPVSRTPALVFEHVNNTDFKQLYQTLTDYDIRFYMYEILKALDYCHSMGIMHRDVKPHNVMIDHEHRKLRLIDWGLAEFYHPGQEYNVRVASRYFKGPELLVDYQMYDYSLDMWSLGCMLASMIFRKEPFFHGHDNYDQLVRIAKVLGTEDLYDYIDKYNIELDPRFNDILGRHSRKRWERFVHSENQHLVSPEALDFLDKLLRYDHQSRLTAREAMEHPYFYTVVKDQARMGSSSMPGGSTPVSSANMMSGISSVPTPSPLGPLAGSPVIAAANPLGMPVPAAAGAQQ
Sequence of Casein kinase II (P19784 whole entry): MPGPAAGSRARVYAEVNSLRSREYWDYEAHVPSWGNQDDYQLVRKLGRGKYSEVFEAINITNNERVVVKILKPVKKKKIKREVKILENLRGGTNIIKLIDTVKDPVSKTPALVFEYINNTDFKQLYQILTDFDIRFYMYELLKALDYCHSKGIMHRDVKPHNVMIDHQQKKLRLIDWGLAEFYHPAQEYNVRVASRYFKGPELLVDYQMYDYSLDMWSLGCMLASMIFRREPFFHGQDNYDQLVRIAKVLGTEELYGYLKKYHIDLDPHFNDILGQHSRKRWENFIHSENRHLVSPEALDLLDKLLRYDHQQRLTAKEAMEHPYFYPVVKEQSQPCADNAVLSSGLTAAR

HEK293 = assay: Selectivity index, ratio of IC50 for human recombinant CK2a1/CK2b holoenzyme expressed in Escherichia coli BL21(DE3) to IC50 for ABCG2 (unknown origin) expressed in HEK293 cells
ABCG2 [4] = assay: Selectivity index, ratio of IC50 for intrinsic cytotoxicity against HEK293 cells to IC50 for ABCG2 (unknown origin) expressed in HEK293 cells; type: toxicity, cell-based; details: human, HEK293 cells expressing ABCG2, read-out: Selectivity Index
MCF7 [5] = assay: Inhibition of cell proliferation of human MCF7 cells assessed as DNA synthesis at 100 uM after 24 hrs by EdU-click assay; type: functional, cell-based
Summary of the method: (§2)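 MCF-7 cells were grown in RPMI 1640 GlutaMax plus 10% FCS, seeded 5.0 × 10^4/well and incubated overnight. They were then exposed to inhibitor at 20 or 100 μM for 24 or 48 h (37 °C, 5% CO2), with 1% DMSO as control. EdU was incorporated and click-coupled to TAMRA azide, with Hoechst counterstain. Microscope counts gave TAMRA-positive nuclei as a percentage of total nuclei. Values are the mean (±SD) of four assays.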

MCF7 [6] = assay: Induction of apoptosis in human MCF7 cells assessed as reduction in nuclear size at 20 to 100 uM after 24 hrs by Hoechst 33258 staining based fluorescence assay; type: functional, cell-based
Summary of the method: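 MCF-7 cells grown in RPMI 1640 GlutaMax with 10% fetal calf serum, seeded 5.0 × 10^4 cells/well and incubated overnight. Medium then replaced with medium containing compound at 20 or 100 μM; 1% DMSO as control. Incubation 24 h at 37 °C, 5% CO2. Nuclei stained with Hoechst 33258 (3 μg/mL in methanol), 30 min at room temperature in the dark. Nuclear morphology examined by fluorescence microscopy.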

MCF7 [7] = assay: Induction of cell death in human MCF7 cells assessed as viable cell level at 20 to 100 uM after 24 hrs by Hoechst 33258 staining based fluorescence assay; type: functional
Summary of the method: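 MCF-7 cells grown in RPMI 1640 GlutaMax with 10% fetal calf serum, seeded at 5.0 × 10^4 cells/well and left overnight. Medium then replaced with fresh medium holding inhibitor at 20 or 100 μM, with 1% DMSO as control, for 24 h at 37 °C, 5% CO2. Nuclei stained with Hoechst 33258 (3 μg/mL in methanol, 30 min, room temperature, dark). Total cells counted and nuclear morphology examined by fluorescence microscopy.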

MCF7 [8] = assay: Induction of cell damage in human MCF7 cells at 20 to 100 uM after 24 hrs by Hoechst 33258 staining based fluorescence assay; type: functional
Summary of the method: (§3)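 MCF-7 cells in RPMI 1640 GlutaMax with 10% FCS, seeded 5.0 × 10^4 per well and left overnight. Medium was replaced with inhibitor at 20 or 100 μM, with 1% DMSO as control, for 24 h at 37 °C, 5% CO2. Nuclei were stained with Hoechst 33258 (3 μg/mL in methanol) for 30 min at room temperature in the dark and examined by fluorescence microscopy (DAPI filter) for nuclear morphology.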

MCF7 [9] = assay: Inhibition of cell proliferation of human MCF7 cells assessed as DNA synthesis at 20 uM after 48 hrs by EdU-click assay; type: functional; set-up: scale not given: the % may be the effect or the level left; summary of the method: as §2
MCF7 [10] = assay: Inhibition of cell proliferation of human MCF7 cells assessed as DNA synthesis at 20 uM after 24 hrs by EdU-click assay; type: functional; set-up: scale not given: the % may be the effect or the level left; summary of the method: as §2
MCF7 [11] = assay: Induction of apoptosis in human MCF7 cells assessed as chromatin condensation at 20 to 100 uM after 24 hrs by Hoechst 33258 staining based fluorescence assay; type: functional, cell-based; details: in the assay text read “100 uM” for “20 to 100 uM”; summary of the method: as §3

| Compound | CC50 at 72 h [1] [µM] | inhibition at 0.5 h, 10 µM (ABCG2 [2]) [%] | IC50 [3] [µM] | IC50 (Casein kinase II) [µM] | Ratio IC50 (HEK293) | selectivity ratio (ABCG2 [4]) | further results |
| --- | --- | --- | --- | --- | --- | --- | --- |
| COc1ccc2c3c([nH]c2c1)[C@H](CC(C)C)N1C(=O)[C@H](CCC(=O)OC(C)(C)C)NC(=O)[C@@H]1C3 | 32 | – | – | – | – | – | – |
| CC1CCc2c(c3c(n2C(C)C)-c2ccccc2C3=O)C1=O (stereo unspecified) | – | 40 | 20 | – | – | – | – |
| O=C1c2c(O)ccc(O)c2C(=O)c2c(NCCNCCO)ccc(NCCNCCO)c21 [MITOXANTRONE] | 0.009 | – | – | – | – | – | – |
| COc1ccccc1CCn1c2c(c3c1-c1ccccc1C3=O)C(=O)CCC2 | 27.2 | 106 | 0.21 | 1.4 | 7 | 130 | – |
| COc1ccc2[nH]cc(CCNC(=O)c3cc(=O)c4c(OCc5ccc(Br)cc5)cccc4o3)c2c1 | 96 | 98 | 0.13 | – | – | – | – |
| CCc1c2c(nc3ccc(O)cc13)-c1cc3c(c(=O)n1C2)COC(=O)[C@]3(O)CC [7-ETHYL-10-HYDROXYCAMPTOTHECIN] | 0.005 | – | – | – | – | – | – |
| COc1cccc(CCn2c3c(c4c2-c2ccccc2C4=O)C(=O)CCC3)c1 | 12.7 | 78 | 0.31 | 5.1 | 16 | 41 | – |
| O=C1CC(c2ccccc2)Cc2c1c1c(n2Cc2ccccc2)-c2ccccc2C1=O (stereo unspecified) | 16.9 | 68 | 0.96 | 55 | – | 18 | – |
| CC(C)=CCOc1cccc2c1-c1c(c3c(n1C(C)C)CCCC3=O)C2=O | 31 | 60 | 1.6 | – | – | – | inhibition (MCF7 [5]): Active; Activity (MCF7 [6]): Active; Activity (MCF7 [7]): 10%; Activity (MCF7 [8]): Active; Activity (MCF7 [9]): 1.3%; Activity (MCF7 [10]): 14%; Activity (MCF7 [11]): Active |
| CC(C)n1c2c(c3c1-c1ccccc1C3=O)C(=O)CCC2 | – | 15 | 35 | – | – | – | – |
| CC1CC(=O)c2c3c(n(Cc4ccccc4)c2C1)-c1ccccc1C3=O (stereo unspecified) | – | 33 | 15 | 35 | 2 | – | – |
| O=C1CCCc2c1c1c(n2CCCc2ccccc2)-c2ccccc2C1=O | > 100 | 83 | 0.79 | 6 | 8 | > 127 | – |
| O=C1CC(c2ccccc2)Cc2c1c1c(n2CCc2ccccc2)-c2ccccc2C1=O (stereo unspecified) | 20.1 | 83 | 0.49 | 15 | 30 | 41 | – |
| CC1CC(=O)c2c3c(n(C(C)C)c2C1)-c1ccccc1C3=O (stereo unspecified) | – | 65 | 4.1 | – | – | – | – |
| CC1CC(=O)c2c3c(n(CCc4ccccc4)c2C1)-c1ccccc1C3=O (stereo unspecified) | > 100 | 100 | 0.23 | – | 11 | – | – |
| CC(C)n1c2c(c3c1-c1ccccc1C3=O)C(=O)C(Cc1ccccc1)(Cc1ccccc1)CC2 | 6 | 90 | 0.61 | 11 | 18 | 10 | – |
| O=C1CCCc2c1c1c(n2CCc2ccccc2)-c2ccccc2C1=O | 30.7 | 100 | 0.43 | 7 | 16 | 71 | – |
| CC(C)=CCOc1cccc2c1C(=O)c1c3c(n(C(C)C)c1-2)CCCC3=O | – | 74 | 3 | – | – | – | – |
| O=C1CCCc2c1c1c(n2Cc2ccccc2)-c2ccccc2C1=O | – | 18 | 30 | 15 | 0.5 | – | – |
| COc1ccc(CCn2c3c(c4c2-c2ccccc2C4=O)C(=O)CCC3)cc1 | 68.5 | 131 | 0.7 | – | 6 | – | – |
